Active and inactive are the calls of the source. The calls are words filed in the database; no cut-off is given here. Where only a bound is given, the exact number is not on record here.

Data set [1] addresses T1, Protein O-GlcNAcase (Homo sapiens, UniProt O60502).
T1 sequence (O60502 whole entry): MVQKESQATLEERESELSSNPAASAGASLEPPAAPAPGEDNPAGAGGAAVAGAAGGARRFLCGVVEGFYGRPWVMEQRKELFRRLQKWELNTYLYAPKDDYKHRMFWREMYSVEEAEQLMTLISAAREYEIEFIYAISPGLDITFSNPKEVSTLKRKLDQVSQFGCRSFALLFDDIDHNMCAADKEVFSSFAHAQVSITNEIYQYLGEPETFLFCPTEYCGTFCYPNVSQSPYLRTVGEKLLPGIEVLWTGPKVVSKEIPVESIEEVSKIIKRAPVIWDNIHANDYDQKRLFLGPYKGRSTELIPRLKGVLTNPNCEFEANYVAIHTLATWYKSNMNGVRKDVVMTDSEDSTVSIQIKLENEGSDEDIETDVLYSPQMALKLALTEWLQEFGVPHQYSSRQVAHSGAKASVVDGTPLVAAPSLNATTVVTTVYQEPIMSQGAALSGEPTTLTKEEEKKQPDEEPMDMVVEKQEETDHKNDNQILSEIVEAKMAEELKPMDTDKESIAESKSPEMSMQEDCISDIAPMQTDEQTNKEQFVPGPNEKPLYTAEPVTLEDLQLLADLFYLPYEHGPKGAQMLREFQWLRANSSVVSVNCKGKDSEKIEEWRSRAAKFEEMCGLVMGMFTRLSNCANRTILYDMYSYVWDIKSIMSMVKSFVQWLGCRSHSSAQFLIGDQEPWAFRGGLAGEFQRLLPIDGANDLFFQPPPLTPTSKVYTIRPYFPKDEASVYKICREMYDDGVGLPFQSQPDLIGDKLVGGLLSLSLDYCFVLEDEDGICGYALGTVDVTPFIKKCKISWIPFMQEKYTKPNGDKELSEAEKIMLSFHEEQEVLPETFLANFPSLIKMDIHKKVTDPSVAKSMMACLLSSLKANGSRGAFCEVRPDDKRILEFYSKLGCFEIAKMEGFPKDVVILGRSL
The data set is described as follows: Inhibition of full-length human OGA expressed in Expi293 (HEK293) cells using 4-methylumbelliferyl-N-acetyl-beta-D-glucosaminide dihydrate as fluorogenic substrate preincubated with enzyme followed by substrate addition and measured every 5 mins for 60 mins by fluorescence based analysis. Summed up:
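Human OGA, FLAG-tagged full length from transfected Expi293 cells, purified by anti-FLAG agarose and gel filtration, 1 nM. Buffer 50 mM NaH2PO4, 100 mM NaCl, 0.01% BSA, 0.01% Tween 20, 1 mM DTT, pH 7.4; 2 mM substrate added to start after compound, RT. Ex 355/em 460 nm; 0% control enzyme+DMSO, 100% no enzyme; IC50 by variable-slope sigmoidal fit.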

Data set [2] has as its target T2, Protein O-GlcNAcase (Homo sapiens) (UniProt O60502).
T2 sequence (whole entry): T1 sequence (O60502 whole entry)
The data set is described as follows: Competitive inhibition of full-length human OGA expressed in Expi293 (HEK293) cells assessed as increase in Km of substrate using varying concentrations of 4-methylumbelliferyl-N-acetyl-beta-D-glucosaminide dihydrate as fluorogenic substrate at 0.48 to 60 nM measured for 60 mins by fluorescence based analysis. To be noted: dose 0.48-60 nM. Summed up: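 Full-length human OGA (FLAG-purified, gel filtration) at 1 nM final, in 50 mM NaH2PO4, 100 mM NaCl, 0.01% BSA, 0.01% Tween 20, 1 mM DTT, pH 7.4. Substrate serially diluted 2-fold from 2 mM at several inhibitor levels. Fluorescence read over 60 min (ex 355/em 460 nm); Vmax and Km from Michaelis–Menten nonlinear fit.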

Data set [3] can be described thus: Unbound brain-to-plasma concentration ratio in C57BL/6J mouse at 30 mg/kg, po after 0.5 hrs by equilibrium dialysis. Type of data set: ADME, organism-based. To be noted: read-out: K(p,uu,brain). Summed up:
(§1)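 Oral dose of 30 mg/kg in 0.5% methylcellulose to C57Bl/6J mice (n = 3); plasma and brain levels at 0.5 and 1 h by LC/MS/MS. Unbound fractions in plasma and brain by equilibrium dialysis; Kp,uu = (fu,brain × Cbrain)/(fu,plasma × Cplasma).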

Data set [4] is described as follows: Unbound brain-to-plasma concentration ratio in C57BL/6J mouse at 30 mg/kg, po after 1 hrs by equilibrium dialysis. Format: ADME, organism-based. To be noted: read-out: K(p,uu,brain). Summed up:
as §1

Data set [5] is described as follows: Unbound drug level in C57BL/6J mouse brain at 30 mg/kg, po by equilibrium dialysis method. Type of data set: ADME, organism-based. Summed up: (§2)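 Unbound fraction in mouse plasma and brain determined by equilibrium dialysis, with the fractions used to correct total plasma and brain levels after a 30 mg/kg oral dose in 0.5% methylcellulose.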
Background: In equilibrium dialysis only unbound substance equilibrates across the membrane.

Data set [6] deals with T2, Protein O-GlcNAcase (Homo sapiens). The data set is described as follows: Inhibition of OGA in human SH-SY5Y cells assessed as increase in O-GIcNAcylated protein levels incubated for 48 hrs by in-cell Western assay relative to control. Type of data set: cell-based. Summed up: (§3)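 SH-SY5Y cells seeded ~1.8 × 10⁴/well on poly-D-lysine, compound for 48 h at 37 °C. Methanol fixation, 0.1% Triton X-100 permeabilization, blocking, then Alexa Fluor 700-labelled anti-O-GlcNAc RL2 (1:500, 60 min RT). Infrared imaging of integrated fluorescence, normalized to DMSO (100%) and medium (0%); EC50 as curve inflection point, Emax as maximal % increase.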

The target in data set [7] is T1, Protein O-GlcNAcase. The data set is described as follows: Inhibition of OGA in human SH-SY5Y cells assessed as increase in O-GIcNAcylated protein levels incubated for 48 hrs by in-cell Western assay. Type of data set: cell-based. Summed up: as §3
The nature of data set [8]: Drug level in C57BL/6J mouse plasma at 30 mg/kg, po after 0.5 hrs by LC/MS-MS analysis. Type of data set: ADME, organism-based. Summed up: (§4)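 Suspension in 0.5% (w/v) methylcellulose dosed orally at 30 mg/kg to C57Bl/6J mice (n = 3). Blood and brain taken at 0.5 and 1 h; plasma by centrifugation, brain homogenized in saline. Acetonitrile deproteinization with internal standard, supernatant diluted in 0.2% formic acid/10 mM ammonium formate (pH 3), LC/MS/MS quantitation.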

Data set [9] in a line: Drug level in C57BL/6J mouse plasma at 30 mg/kg, po after 1 hrs by LC/MS-MS analysis. Type of data set: ADME, organism-based. Summed up: as §4
The nature of data set [10]: Inhibition of human placental beta-hexosaminidase using 4-methylumbelliferyl-N-acetyl-beta-D-glucosaminide dihydrate as fluorogenic substrate preincubated with enzyme followed by substrate addition and measured every 5 mins for 60 mins by fluorescence based analysis. Type of data set: tissue-based, Placenta. Summed up: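 Placental β-hexosaminidase at 10 μunits/mL in 50 mM NaH2PO4, 100 mM NaCl, 0.01% BSA, 0.01% Tween 20, 1 mM DTT, pH 7.4. Compound added before 2 mM substrate, room temperature. Fluorescence ex 355/em 460 nm; inhibition versus enzyme+DMSO (0%) and no-enzyme (100%) wells; IC50 from variable-slope sigmoidal regression.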

The nature of data set [11]: Drug level in C57BL/6J mouse brain at 30 mg/kg, po after 0.5 hrs by LC/MS-MS analysis. To be noted: read-out: Drug uptake. Type of data set: ADME, organism-based. Summed up: as §4
The nature of data set [12]: Drug level in C57BL/6J mouse brain at 30 mg/kg, po after 1 hrs by LC/MS-MS analysis. Format: ADME, organism-based. To be noted: read-out: Drug uptake. Summed up:
as §4

Data set [13] in a line: Unbound drug level in C57BL/6J mouse plasma at 30 mg/kg, po by equilibrium dialysis method. Format: ADME, organism-based. Summed up:
as §2

The target in data set [14] is T2, Protein O-GlcNAcase (Homo sapiens). The data set is described as follows: Inhibition of full-length human OGA expressed in Expi293 (HEK293) cells using 4-methylumbelliferyl-N-acetyl-beta-D-glucosaminide dihydrate as fluorogenic substrate at 10 uM preincubated with enzyme followed by substrate addition and measured every 5 mins for 60 mins by fluorescence based analysis.

For data set [15], the species on record is Homo sapiens. The data set is described as follows: Inhibition of human placental beta-hexosaminidase using 4-methylumbelliferyl-N-acetyl-beta-D-glucosaminide dihydrate as fluorogenic substrate at 10 uM preincubated with enzyme followed by substrate addition and measured every 5 mins for 60 mins by fluorescence based analysis. To be noted: Placenta. Type of data set: tissue-based.

Usually IC50 stands for the concentration needed to halve the response being measured. What is called inhibition is the drop in the measured response relative to a control, in per cent. The molecule `CC1CCN(c2ccnc(NCCc3ccccc3)n2)CC1` had an IC50 in data set [1] of 24 nM. Also, the inhibition entry in [2] was “Active”.

Turning to `CC1CCN(c2ccnc(NCc3cccnc3)n2)CC1`, half-maximal inhibition in data set [1] (IC50) required 18 nM.

Turning to `CC1CCN(c2ccnc(NCCc3cccnc3)n2)CC1`, the midpoint of inhibition in [1], the IC50, lay at 31 nM.

The term fraction unbound denotes the share of the substance not bound to proteins or other matrix. A lower fraction unbound goes with extensive binding. In general, Emax refers to the greatest response seen or fitted, relative to the assay's reference. In general, EC50 refers to the midpoint of the concentration-response curve. As for `CC1CCN(c2ccnc(NCc3cn(C)cn3)n2)CC1` [TP-040], the figures for the IC50 in data set [1] and in data set [10] were 46 nM and greater than 10000 nM, respectively. Besides, the Kp uu at 0.5 h in [3] was determined as 0.25. Moreover, the Kp uu at 1 h in data set [4] was 0.36. For the same molecule, the fraction unbound in [5] came to 0.14; in [13], 0.53. Besides, in data set [6], the Emax worked out at 143%. The concentration giving a half-maximal response (EC50) in data set [7] was determined as 450 nM. Further, the concentration at 0.5 h in [8] came to 2800 ng/mL; in [11] it was 2700 ng/g. The concentration at 1 h in data set [9] came to 1900 ng/mL; in data set [12] it was 2600 ng/g.

In the case of `COC1CCN(c2ccnc(NCCc3ccccc3)n2)CC1`, the IC50 in data set [1] stood at 970 nM.

`CC1CCN(c2ccnc(NCCc3ccccn3)n2)CC1` had a concentration for half-maximal inhibition (IC50) in data set [1] of 360 nM.

The molecule `CC1CCN(c2ccnc(NC(C)CN3CCN(C)CC3)n2)CC1` (centres undefined) displayed an IC50 in data set [1] of 41 nM. This molecule also had an inhibition in data set [14] greater than 50%. Also, in data set [15], the inhibition result is “inactive”.

As to `CN1CCN(c2ccnc(NCCc3ccccc3)n2)CC1` [TP-040n], the IC50 in data set [1] was greater than 10000 nM.

With `OC1CCN(c2ccnc(NCCc3ccccc3)n2)CC1`, the half-maximal inhibitory concentration (IC50) in data set [1] is greater than 10000 nM.

As to `c1ccc(CCNc2nccc(N3CCOCC3)n2)cc1`, the half-maximal inhibitory concentration (IC50) in data set [1] was found to be 4700 nM.

The values above are taken from ChEMBL document CHEMBL4706650, “Discovery of a Novel and Brain-Penetrant O-GlcNAcase Inhibitor via Virtual Screening, Structure-Based Analysis, and Rational Lead Optimization” (J Med Chem, 2021).
